Reference: ChEMBL document CHEMBL4028872, “Structure-Activity Relationship, Pharmacological Characterization, and Molecular Modeling of Noncompetitive Inhibitors of the Betaine/γ-Aminobutyric Acid Transporter 1 (BGT1)” (J Med Chem, 2017)

What was measured:
Type in all cases: cell-based
[1] = molecular target: T1, Sodium- and chloride-dependent GABA transporter 2 (Homo sapiens, UniProt Q9NSD5); assay: Inhibition of human GAT2 expresses in tsA201 cells assessed as reduction in [3H]GABA uptake after 3 mins by scintillation counting method
T1 sequence (Q9NSD5 whole entry): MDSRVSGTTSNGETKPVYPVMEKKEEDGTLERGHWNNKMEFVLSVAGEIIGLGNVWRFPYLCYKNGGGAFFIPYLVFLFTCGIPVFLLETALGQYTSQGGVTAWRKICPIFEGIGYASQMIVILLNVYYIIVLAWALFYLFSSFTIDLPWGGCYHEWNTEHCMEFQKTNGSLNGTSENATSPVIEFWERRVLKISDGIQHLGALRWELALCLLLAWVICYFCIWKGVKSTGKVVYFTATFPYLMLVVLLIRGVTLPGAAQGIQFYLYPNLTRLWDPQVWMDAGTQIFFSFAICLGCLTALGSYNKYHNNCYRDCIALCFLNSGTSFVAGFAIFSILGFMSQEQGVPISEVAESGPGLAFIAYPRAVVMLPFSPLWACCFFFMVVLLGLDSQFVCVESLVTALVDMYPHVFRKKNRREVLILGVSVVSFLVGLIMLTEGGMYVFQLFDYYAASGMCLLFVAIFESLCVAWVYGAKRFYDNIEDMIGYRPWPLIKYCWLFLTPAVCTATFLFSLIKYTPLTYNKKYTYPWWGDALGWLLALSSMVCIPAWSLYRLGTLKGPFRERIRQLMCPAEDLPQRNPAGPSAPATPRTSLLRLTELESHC
Summary of the method: (§1)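 Wild-type human GAT transiently expressed in tsA201 cells via pcDNA5/FRT and PolyFect. Uptake of 30 nM [3H]GABA was run for 3 min at 37 °C in HBSS/20 mM HEPES with 1 mM CaCl2 and 1 mM MgCl2, pH 7.4, across a range of test concentrations. Ice-cold washes were followed by scintillation counting. IC50 was obtained by sigmoidal variable-slope fitting, reported as mean pIC50 ± S.E.M.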

[2] = molecular target: T2, Sodium- and chloride-dependent GABA transporter 3 (Homo sapiens, UniProt P48066); assay: Inhibition of human GAT3 expresses in tsA201 cells assessed as reduction in [3H]GABA uptake after 3 mins by scintillation counting method; summary of the method: as §1
T2 sequence (P48066 whole entry): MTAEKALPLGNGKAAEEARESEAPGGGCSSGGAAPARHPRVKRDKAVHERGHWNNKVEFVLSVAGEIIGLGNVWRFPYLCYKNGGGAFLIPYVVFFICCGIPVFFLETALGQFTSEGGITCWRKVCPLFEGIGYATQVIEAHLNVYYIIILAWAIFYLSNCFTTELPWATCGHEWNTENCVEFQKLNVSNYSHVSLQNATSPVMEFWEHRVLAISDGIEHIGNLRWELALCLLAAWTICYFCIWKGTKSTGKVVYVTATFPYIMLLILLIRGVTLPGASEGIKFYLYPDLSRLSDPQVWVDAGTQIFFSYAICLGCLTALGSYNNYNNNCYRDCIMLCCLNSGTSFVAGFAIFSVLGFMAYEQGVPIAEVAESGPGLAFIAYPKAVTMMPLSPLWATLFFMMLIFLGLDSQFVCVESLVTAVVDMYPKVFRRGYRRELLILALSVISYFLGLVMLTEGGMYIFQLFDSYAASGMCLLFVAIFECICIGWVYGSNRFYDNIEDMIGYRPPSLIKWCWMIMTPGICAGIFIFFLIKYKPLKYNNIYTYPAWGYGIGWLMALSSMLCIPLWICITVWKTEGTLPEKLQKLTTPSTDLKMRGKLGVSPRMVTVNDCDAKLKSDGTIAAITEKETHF

[3] = molecular target: T3, Sodium- and chloride-dependent betaine transporter (Homo sapiens, UniProt P48065); assay: Inhibition of human BGT1 expresses in tsA201 cells assessed as reduction in [3H]GABA uptake after 3 mins by scintillation counting method
T3 sequence (P48065 whole entry): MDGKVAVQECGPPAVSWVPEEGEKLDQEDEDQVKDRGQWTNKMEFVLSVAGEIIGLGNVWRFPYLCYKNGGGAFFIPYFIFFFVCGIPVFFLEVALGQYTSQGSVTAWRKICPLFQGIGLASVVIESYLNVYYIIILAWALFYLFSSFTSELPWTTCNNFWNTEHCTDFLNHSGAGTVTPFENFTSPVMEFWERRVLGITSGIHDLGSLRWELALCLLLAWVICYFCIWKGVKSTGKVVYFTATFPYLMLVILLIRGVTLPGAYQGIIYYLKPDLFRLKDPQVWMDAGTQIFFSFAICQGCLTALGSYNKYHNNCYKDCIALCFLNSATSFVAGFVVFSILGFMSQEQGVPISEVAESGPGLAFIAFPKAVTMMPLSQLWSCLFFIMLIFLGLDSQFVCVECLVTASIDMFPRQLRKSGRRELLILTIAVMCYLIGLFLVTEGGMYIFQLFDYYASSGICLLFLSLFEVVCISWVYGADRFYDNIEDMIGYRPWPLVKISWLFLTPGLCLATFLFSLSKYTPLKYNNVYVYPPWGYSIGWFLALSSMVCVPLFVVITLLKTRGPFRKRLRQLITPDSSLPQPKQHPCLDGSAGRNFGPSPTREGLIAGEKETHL
Summary of the method: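 tsA201 cells transiently transfected with wild-type or mutant human BGT1 (PolyFect) were plated about 24 h before assay. Three ice-cold washes followed, then scintillation counting.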

[4] = molecular target: Sodium- and chloride-dependent GABA transporter 1 (Homo sapiens, UniProt P30531)
Sequence of Sodium- and chloride-dependent GABA transporter 1 (P30531 whole entry): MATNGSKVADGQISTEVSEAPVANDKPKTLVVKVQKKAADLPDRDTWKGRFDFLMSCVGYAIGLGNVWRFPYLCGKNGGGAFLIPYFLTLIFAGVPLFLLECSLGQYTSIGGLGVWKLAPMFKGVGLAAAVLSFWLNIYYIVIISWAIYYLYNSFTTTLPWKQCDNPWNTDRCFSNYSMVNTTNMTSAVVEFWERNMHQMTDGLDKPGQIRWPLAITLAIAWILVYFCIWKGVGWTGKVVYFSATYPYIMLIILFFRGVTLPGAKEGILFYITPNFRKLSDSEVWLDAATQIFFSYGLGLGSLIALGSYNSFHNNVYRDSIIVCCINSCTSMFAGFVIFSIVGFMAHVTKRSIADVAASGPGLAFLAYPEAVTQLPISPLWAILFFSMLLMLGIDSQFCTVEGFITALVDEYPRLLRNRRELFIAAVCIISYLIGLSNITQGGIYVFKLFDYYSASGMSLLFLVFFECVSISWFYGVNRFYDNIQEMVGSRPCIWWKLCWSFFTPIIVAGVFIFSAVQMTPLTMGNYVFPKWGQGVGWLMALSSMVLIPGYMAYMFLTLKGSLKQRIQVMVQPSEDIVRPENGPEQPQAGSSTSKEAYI

SMILES | IC50 ([1]; read-out: IC50) [µM] | IC50 ([2]; read-out: IC50) [µM] | IC50 ([3]; read-out: IC50) [µM] | IC50 ([4]; read-out: IC50) [µM] | IC50 [1] [µM] | IC50 [2] [µM] | IC50 [3] [µM] | IC50 [4] [µM]
O=C(O)CN1CCC(NC(=O)c2ccc(Cl)cc2Cl)CC1 | > 1000 | > 1000 | > 1000 | > 1000 |  |  |  | 
O=C(CN1CCC(NC(=O)c2ccc(Cl)cc2Cl)CC1)c1ccccc1 | > 100 | > 100 | > 100 | > 100 |  |  |  | 
CC(C)(C)OC(=O)CN1CCC(NC(=O)c2ccc(Cl)cc2Cl)CC1 | > 1000 | > 1000 | > 1000 | > 1000 |  |  |  | 
N#CCCCN1CCC(NC(=O)c2ccc(Cl)cc2Cl)CC1 | > 1000 | > 1000 | > 1000 | > 1000 |  |  |  | 
O=C(NC1CCN(Cc2ccccc2)CC1)c1ccccc1 | > 1000 | > 1000 | 290 | > 1000 |  |  |  | 
N#Cc1ccccc1CN1CCC(NC(=O)c2ccc(Cl)cc2Cl)CC1 | > 50 | > 50 | > 50 | > 50 |  |  |  | 
O=C(NC1CCN(C/C=C/c2ccccc2)CC1)c1ccc(Cl)cc1Cl | > 100 | > 100 | > 100 | > 100 |  |  |  | 
O=C(NC1CCN(Cc2ccccc2[N+](=O)[O-])CC1)c1ccc(Cl)cc1Cl | > 100 | > 100 | > 100 | > 100 |  |  |  | 
O=C(NC1CCN(Cc2ccc(I)cc2)CC1)c1ccc(Cl)cc1Cl | > 100 | > 100 | > 100 | > 100 |  |  |  | 
COC(=O)c1ccc(CN2CCC(NC(=O)c3ccc(Cl)cc3Cl)CC2)cc1 | > 100 | > 100 | > 100 | > 100 |  |  |  | 
O=C(NC1CCN(Cc2ccccc2)CC1)c1ccc2c(c1)OCO2 |  |  |  |  | 63 | > 100 | 42 | > 100
O=C(NC1CCN(Cc2ccc3ccccc3c2)CC1)c1ccc(Cl)cc1Cl | > 50 | > 50 | > 50 | > 50 |  |  |  | 
N#Cc1ccc(CN2CCC(NC(=O)c3ccc(Cl)cc3Cl)CC2)cc1 | > 50 | > 50 | > 50 | > 50 |  |  |  | 
CCN1CCC(NC(=O)c2ccc(Cl)cc2Cl)CC1 | > 1000 | > 1000 | > 1000 | > 1000 |  |  |  | 
CCOP(=O)(CCCN1CCC(NC(=O)c2ccc(Cl)cc2Cl)CC1)OCC | > 1000 | > 1000 | > 1000 | > 1000 |  |  |  | 
